Measurements published in ChEMBL document CHEMBL3414552, “Design and structure activity relationship of tumor-homing histone deacetylase inhibitors conjugated to folic and pteroic acids” (Eur J Med Chem, 2015).
Calls of active or inactive are those of the source. No cut-off for these calls is given here.

What was measured:
[1] = target: T1, Protein deacetylase HDAC6 (Homo sapiens, UniProt Q9UBN7); assay: Inhibition of HDAC6 (unknown origin) after 60 mins by MALDI mass spectrometry
T1 sequence (Q9UBN7 whole entry): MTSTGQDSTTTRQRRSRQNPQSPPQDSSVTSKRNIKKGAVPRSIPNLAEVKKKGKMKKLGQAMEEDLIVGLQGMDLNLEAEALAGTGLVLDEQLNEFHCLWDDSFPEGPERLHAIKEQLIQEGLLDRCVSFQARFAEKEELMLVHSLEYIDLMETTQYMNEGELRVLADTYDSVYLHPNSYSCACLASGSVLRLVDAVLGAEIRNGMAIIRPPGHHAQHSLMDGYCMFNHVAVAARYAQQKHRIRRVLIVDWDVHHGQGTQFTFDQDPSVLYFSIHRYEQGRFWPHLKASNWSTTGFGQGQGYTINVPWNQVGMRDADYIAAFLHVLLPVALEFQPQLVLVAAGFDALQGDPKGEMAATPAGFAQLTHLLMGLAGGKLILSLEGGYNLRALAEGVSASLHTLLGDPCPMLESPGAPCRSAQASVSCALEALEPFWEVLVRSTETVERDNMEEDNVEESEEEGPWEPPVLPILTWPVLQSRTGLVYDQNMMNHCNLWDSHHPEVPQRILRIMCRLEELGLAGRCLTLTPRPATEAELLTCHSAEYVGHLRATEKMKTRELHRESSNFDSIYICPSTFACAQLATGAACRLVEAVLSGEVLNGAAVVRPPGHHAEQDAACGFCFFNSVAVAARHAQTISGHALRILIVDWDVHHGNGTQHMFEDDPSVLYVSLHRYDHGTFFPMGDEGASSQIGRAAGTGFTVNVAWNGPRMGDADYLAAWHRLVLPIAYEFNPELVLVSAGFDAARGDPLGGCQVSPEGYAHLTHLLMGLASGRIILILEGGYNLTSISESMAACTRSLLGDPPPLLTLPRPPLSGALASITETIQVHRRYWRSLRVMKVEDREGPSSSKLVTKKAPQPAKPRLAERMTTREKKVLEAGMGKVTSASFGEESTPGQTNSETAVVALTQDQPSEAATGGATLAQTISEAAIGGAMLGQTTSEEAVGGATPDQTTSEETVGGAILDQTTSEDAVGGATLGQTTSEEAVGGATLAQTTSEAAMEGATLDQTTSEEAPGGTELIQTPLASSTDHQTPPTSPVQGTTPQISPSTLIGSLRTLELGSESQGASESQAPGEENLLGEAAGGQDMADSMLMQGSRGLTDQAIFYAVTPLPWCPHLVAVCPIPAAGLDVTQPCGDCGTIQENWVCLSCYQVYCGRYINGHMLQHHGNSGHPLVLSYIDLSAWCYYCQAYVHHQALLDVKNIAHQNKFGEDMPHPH

Histone deacetylase 8 = target: T2, Histone deacetylase 8 (Homo sapiens, UniProt Q9BY41); assay: Inhibition of His-tagged HDAC8 (unknown origin) expressed in Escherichia coli BL21(DE3) after 60 mins by MALDI mass spectrometry
T2 sequence (Q9BY41 whole entry): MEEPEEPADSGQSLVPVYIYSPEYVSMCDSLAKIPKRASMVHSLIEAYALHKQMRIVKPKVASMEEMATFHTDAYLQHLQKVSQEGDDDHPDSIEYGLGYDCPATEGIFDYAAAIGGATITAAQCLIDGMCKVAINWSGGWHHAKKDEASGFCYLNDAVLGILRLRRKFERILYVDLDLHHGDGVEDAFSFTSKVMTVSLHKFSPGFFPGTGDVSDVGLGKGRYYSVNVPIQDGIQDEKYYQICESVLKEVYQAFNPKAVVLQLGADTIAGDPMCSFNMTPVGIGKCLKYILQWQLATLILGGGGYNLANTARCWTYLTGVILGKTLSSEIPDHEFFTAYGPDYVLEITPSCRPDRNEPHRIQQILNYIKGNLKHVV

KB [2] = assay: Cytotoxicity against human KB cells at 100 uM after 72 hrs by MTS assay; format: functional
Method in brief: (§1)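 Cells kept in folate-free RPMI with 10% FBS and 1% pen/strep (KB, HeLa) or DMEM with 10% FBS and 1% pen/strep (A549). For the assay, cells were plated in folate-free RPMI for 24 h, then drug-treated for 72 h at 0.1% DMSO. Viability was read by MTS. Mean ± SD from at least 2 independent triplicate experiments.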

HeLa [3] = assay: Cytotoxicity against human HeLa cells at 100 uM after 72 hrs by MTS assay; format: functional
Method in brief: as §1

Histone deacetylase 1 [4] = target: T3, Histone deacetylase 1 (Homo sapiens, UniProt Q13547); assay: Inhibition of HDAC1 (unknown origin) after 60 mins by MALDI mass spectrometry
Homo sapiens [5] = species on record: Homo sapiens; assay: Selectivity ratio of IC50 for His-tagged HDAC1 (unknown origin) to IC50 for His-tagged HDAC6 (unknown origin)
Method in brief: (§2)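 Enzyme (250 nM) was incubated with inhibitor for 60 min at 37 °C in Tris-HCl pH 8.0 buffer containing NaCl, KCl, MgCl2 and BSA. Substrates were GRK(ac)FGC for HDAC1/HDAC8 and GRK(ac)YGC for HDAC6. Reactions were TSA-quenched, immobilized on maleimide SAMs and read by MALDI (SAMDI); deacetylation was taken as the product fraction.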

Homo sapiens [6] = species on record: Homo sapiens; assay: Selectivity ratio of IC50 for His-tagged HDAC8 (unknown origin) to IC50 for His-tagged HDAC6 (unknown origin)
Method in brief: as §2

[7] = target: T4, Protein deacetylase HDAC6 (Homo sapiens) (UniProt Q9UBN7); assay: Inhibition of HDAC6 in human KB cells assessed as increase in tubulin acetylation at 100 uM after 4 hrs by Western blotting analysis; format: cell-based
T4 sequence (whole entry): T1 sequence (Q9UBN7 whole entry)
Method in brief: (§3)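 KB cells were plated for 24 h, then compound-treated for 4 h (tubulin acetylation) or 24 h (histone H4 acetylation). Cells were PBS-washed and lysed in CelLytic M with protease inhibitor cocktail. Protein was Bradford-quantified and equal amounts were resolved by SDS-PAGE at 100 V. Detection used IRDye680 and IRDye800 secondary antibodies.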

[8] = target: T4, Protein deacetylase HDAC6 (Homo sapiens); assay: Inhibition of His-tagged HDAC6 (unknown origin) expressed in Escherichia coli BL21(DE3) at 10 uM after 60 mins by MALDI mass spectrometry
Method in brief: as §2

[9] = target: T5, Histone deacetylase 8 (Homo sapiens) (UniProt Q9BY41); assay: Inhibition of His-tagged HDAC8 (unknown origin) expressed in Escherichia coli BL21(DE3) at 10 uM after 60 mins by MALDI mass spectrometry
T5 sequence (whole entry): T2 sequence (Q9BY41 whole entry)
Method in brief: as §2

Histone deacetylase 1 [10] = target: T3, Histone deacetylase 1; assay: Inhibition of His-tagged HDAC1 (unknown origin) expressed in Escherichia coli BL21(DE3) at 10 uM after 60 mins by MALDI mass spectrometry
Method in brief: as §2

A549 = assay: Cytotoxicity against human A549 cells at 100 uM after 72 hrs by MTS assay; format: functional; settings: A549, 72 h
Method in brief: as §1

KB [11] = assay: Cytotoxicity against human KB cells after 72 hrs by MTS assay; format: functional, cell-based
[12] = target: T4, Protein deacetylase HDAC6 (Homo sapiens); assay: Inhibition of HDAC6 in human KB cells assessed as increase in tubulin acetylation at >= IC50 after 4 hrs by Western blotting analysis; format: cell-based
Method in brief: as §3

KB [13] = assay: Cytotoxicity against human KB cells at 25 uM after 72 hrs by MTS assay in presence of folic acid
HeLa [14] = assay: Cytotoxicity against human HeLa cells after 72 hrs by MTS assay; format: functional, cell-based

T3 sequence (Q13547 whole entry): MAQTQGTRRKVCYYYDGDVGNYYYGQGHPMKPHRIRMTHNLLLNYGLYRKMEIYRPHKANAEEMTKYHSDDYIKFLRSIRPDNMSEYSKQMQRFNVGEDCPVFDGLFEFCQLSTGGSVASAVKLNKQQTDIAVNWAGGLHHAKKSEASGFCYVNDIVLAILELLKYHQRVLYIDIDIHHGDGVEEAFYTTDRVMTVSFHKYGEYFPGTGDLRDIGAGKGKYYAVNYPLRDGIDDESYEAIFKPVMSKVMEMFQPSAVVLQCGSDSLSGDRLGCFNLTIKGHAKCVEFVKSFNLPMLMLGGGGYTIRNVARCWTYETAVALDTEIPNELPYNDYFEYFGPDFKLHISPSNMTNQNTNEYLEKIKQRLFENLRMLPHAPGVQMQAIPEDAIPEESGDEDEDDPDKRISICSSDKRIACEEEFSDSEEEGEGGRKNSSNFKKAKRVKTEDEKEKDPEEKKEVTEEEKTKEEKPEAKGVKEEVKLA

Row | Compound | IC50 [1] | IC50 (Histone deacetylase 8) | inhibition at 100 µM (KB [2]) | inhibition at 100 µM (HeLa [3]) | IC50 (Histone deacetylase 1 [4]) | inhibition [9] | further results
1 | Nc1nc2ncc(CNc3ccc(C(=O)N[C@@H](CCC(=O)NCCCCCCCC(=O)NO)C(=O)O)cc3)nc2c(=O)[nH]1 | 193 nM | 2370 nM | < 20% | < 20% | 1800 nM | – | –
2 | Nc1nc2ncc(CNc3ccc(C(=O)NO)cc3)nc2c(=O)[nH]1 | 17.6 nM | 581 nM | – | – | 2390 nM | – | Ratio IC50 (Homo sapiens [5]): 130; Ratio IC50 (Homo sapiens [6]): 32; Activity [7]: Active
3 | Nc1nc2ncc(CNc3ccc(C(=O)N[C@@H](CCC(=O)NCCCCCCCCC(=O)Nc4cc(-c5cccs5)ccc4N)C(=O)O)cc3)nc2c(=O)[nH]1 | – | – | – | – | 309 nM | < 20% | inhibition [8]: < 20%
4 | Nc1nc2ncc(CNc3ccc(C(=O)N[C@@H](CCC(=O)NO)C(=O)O)cc3)nc2c(=O)[nH]1 | – | – | – | – | – | < 20% | inhibition [8]: < 20%; inhibition (Histone deacetylase 1 [10]): < 20%
5 | Nc1nc2ncc(CNc3ccc(C(=O)N[C@@H](CCC(=O)NCCCCCCCCC(=O)NO)C(=O)O)cc3)nc2c(=O)[nH]1 | 179 nM | 1560 nM | – | – | 2760 nM | – | –
6 | Nc1nc2ncc(CNc3ccc(C(=O)NCCCCCC(=O)NO)cc3)nc2c(=O)[nH]1 | 43.6 nM | – | 25% | < 20% | 79.6 nM | 41% | –
7 | Nc1nc2ncc(CNc3ccc(C(=O)NCCCCCCCCC(=O)NO)cc3)nc2c(=O)[nH]1 | 10.2 nM | 7590 nM | 33% | 35% | 524 nM | – | –
8 | Nc1nc2ncc(CNc3ccc(C(=O)NCCCCCCC(=O)NO)cc3)nc2c(=O)[nH]1 | 12.2 nM | 1060 nM | – | 34% | 23.4 nM | – | inhibition at 100 µM (A549): < 20%; IC50 (KB [11]): 53700 nM; Activity [12]: Active
9 | Nc1nc2ncc(CNc3ccc(C(=O)N[C@@H](CCC(=O)NCCCC(=O)NO)C(=O)O)cc3)nc2c(=O)[nH]1 | 8050 nM | – | – | – | – | 40% | inhibition (Histone deacetylase 1 [10]): < 20%
10 | CC(=O)Nc1ccc(C(=O)Nc2cc(-c3cccs3)ccc2N)cc1 | – | – | – | – | – | – | IC50 (KB [11]): 5270 nM
11 | Nc1nc2ncc(CNc3ccc(C(=O)N[C@@H](CCC(=O)NCCCCCCC(=O)Nc4cc(-c5cccs5)ccc4N)C(=O)O)cc3)nc2c(=O)[nH]1 | – | – | – | – | 435 nM | < 20% | inhibition [8]: < 20%
12 | Nc1nc2ncc(CNc3ccc(C(=O)N[C@@H](CCC(=O)NCCCCCCCC(=O)Nc4cc(-c5cccs5)ccc4N)C(=O)O)cc3)nc2c(=O)[nH]1 | – | 10000 nM | – | – | 287 nM | – | inhibition [8]: < 20%
13 | Nc1nc2ncc(CNc3ccc(C(=O)NCCCC(=O)NO)cc3)nc2c(=O)[nH]1 | 1460 nM | – | < 20% | < 20% | – | 25% | inhibition (Histone deacetylase 1 [10]): 22.1%
14 | Nc1nc2ncc(CNc3ccc(C(=O)N[C@@H](CCC(=O)NCCCC(=O)Nc4cc(-c5cccs5)ccc4N)C(=O)O)cc3)nc2c(=O)[nH]1 | – | – | – | – | 2940 nM | 23% | inhibition [8]: 22.8%
15 | Nc1nc2ncc(CNc3ccc(C(=O)NCCCCCCCCCC(=O)NO)cc3)nc2c(=O)[nH]1 | 476 nM | – | 47% | 36% | – | 40% | inhibition (Histone deacetylase 1 [10]): 53%
16 | Nc1nc2ncc(CNc3ccc(C(=O)NCCCCCCCC(=O)NO)cc3)nc2c(=O)[nH]1 | 55.4 nM | 9380 nM | – | – | 16.1 nM | – | inhibition at 100 µM (A549): < 20%; IC50 (KB [11]): 30300 nM; Activity (KB [13]): inactive; Activity [12]: Active; IC50 (HeLa [14]): 56600 nM
17 | Nc1nc2ncc(CNc3ccc(C(=O)NCCCCC(=O)NO)cc3)nc2c(=O)[nH]1 | 212 nM | – | < 20% | < 20% | 6150 nM | 39% | –
18 | Nc1nc2ncc(CNc3ccc(C(=O)N[C@@H](CCC(=O)NCCCCCCC(=O)NO)C(=O)O)cc3)nc2c(=O)[nH]1 | 132 nM | 2390 nM | < 20% | < 20% | 1770 nM | – | –
